≈ marks a conversion by molar mass, not a printed value. Calls of active or inactive are those of the source.
Experiments:
[1] = tested on: A549; assay: Cytotoxicity against human A549 cells; format: functional; settings: read-out: ED50 (the source's name)
Procedure, shortened: (§1)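 Human tumour cell lines DU145, A549, KB and multidrug-resistant KB-VIN were exposed to the quassinoids, with paclitaxel as reference. ED50 was the mean concentration giving 50% effect under the defined assay condition, reported in µM.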

[2] = tested on: DU-145; assay: Cytotoxicity against human DU145 cells; format: functional; settings: read-out: ED50 (the source's name); procedure, shortened: as §1
[3] = Cytotoxicity against human KBVIN cells; format: functional; settings: read-out: ED50 (the source's name); procedure, shortened: as §1
[4] = tested on: KB; assay: Cytotoxicity against human KB cells; format: functional; settings: read-out: ED50 (the source's name); procedure, shortened: as §1
[5] = Growth inhibition of human KBVIN cells at 10 ug/ml; format: functional; settings: read-out: GI
[6] = tested on: Mus musculus; assay: Reduction of mammary gland ductal branching in […]/p53-deficient C57BL/6/129/Sv mouse model at 0.1 mg/kg, ip daily for 5 days measured post last dose by immunohistochemistry; format: functional, organism-based; set-up: dose 0.1 mg/kg
Procedure, shortened: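 Three-month-old Brca1/p53 conditional mutant mice (mixed C57BL/6 and 129/Sv background) dosed i.p. daily for 5 days, with vehicle controls. Fourth-pair mammary glands are whole-mounted, fixed in Carnoy's 3 h and stained overnight with carmine alum. Ductal branching points are scored against vehicle-treated mice, significance by two-tailed t-test.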

[7] = tested on: Mus musculus; assay: Reduction of mammary gland ductal branching in […]/p53-deficient C57BL/6/129/Sv mouse model at 0.1 mg/kg, ip daily for 7 days measured post last dose by immunohistochemistry; format: functional
Procedure, shortened: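 Three-month-old Brca1/p53 conditional mutant mice (Cre, mixed C57BL/6 and 129/Sv background) given […] daily for 7 days. Dose is drawn from a 1 mg/mL DMSO stock, 10 µL mixed with 30 µL 40% PEG and 60 µL 0.9% NaCl at dosing. Controls get vehicle. Fourth-pair glands are whole-mounted, Carnoy-fixed 3 h and carmine alum-stained overnight. Branching points are counted relative to vehicle, two-tailed t-test.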

[8] = tested on: SK-BR-3; assay: Cytotoxicity against human SK-BR-3 cells; format: functional, cell-based
[9] = tested on: MDA-MB-468; assay: Cytotoxicity against human MDA-MB-468 cells; format: functional, cell-based
[10] = Cytotoxicity against human HOC7 cells; format: functional, cell-based
[11] = tested on: BT-474; assay: Cytotoxicity against human BT474 cells; format: functional, cell-based
[12] = Cytotoxicity against human 2774-C10 cells; format: functional, cell-based
[13] = tested on: MDA-MB-231; assay: Cytotoxicity against human MDA-MB-231 cells; format: functional, cell-based
[14] = tested on: MCF7; assay: Cytotoxicity against human MCF7 cells; format: functional, cell-based
[15] = Cytotoxicity against human HeyA8 cells; format: functional, cell-based; settings: HEY A8
[16] = Cytotoxicity against human MSPC1 cells; format: functional, cell-based
[17] = tested on: MCF7; assay: Cytotoxicity against human MCF7 cells overexpressing HER2; format: functional, cell-based

Compound: CC[C@@](C)(OC(C)=O)C(=O)O[C@H]1C(=O)O[C@@H]2C[C@H]3C(C)=CC(=O)[C@@H](O)[C@]3(C)[C@H]3[C@@]4(O)OC[C@]32[C@@H]1[C@@H](C)[C@H]4O
- EC50 [1]: 0.07 µM
- EC50 [2]: 0.07 µM
- EC50 [3]: 0.44 µM
- EC50 [4]: 0.07 µM

Compound: CC[C@](C)(OC(C)=O)C(=O)O[C@H]1C(=O)O[C@@H]2C[C@H]3C(C)=C[C@H](O)[C@@H](O)[C@]3(C)[C@H]3[C@@]4(O)OC[C@]32[C@@H]1[C@@H](C)[C@H]4O
- EC50 [1]: 3.6 µM
- EC50 [2]: 0.83 µM
- EC50 [4]: 0.67 µM
- inhibition of growth at 10 µg/mL [5]: < 50%

Compound: COC(=O)[C@@]12OC[C@]34[C@H]([C@@H](O)[C@@H]1O)[C@@]1(C)CC(=O)C(O)=C(C)[C@@H]1C[C@H]3OC(=O)[C@H](OC(=O)/C=C(\C)C(C)C)[C@@H]24
- inhibition [6]: Active
- inhibition [7]: Active

Compound: CC[C@](C)(OC(C)=O)C(=O)O[C@H]1C(=O)O[C@@H]2C[C@H]3C(C)=CC(=O)[C@@H](O)[C@]3(C)[C@H]3[C@@]4(O)OC[C@]32[C@@H]1[C@@H](C)[C@H]4O [2'-ACETOXY-GLAUCARUBINONE]
- EC50 [1]: 0.06 µM
- IC50 [8]: 0.014 µg/mL (≈ 0.0261 µM)
- IC50 [9]: 0.016 µg/mL (≈ 0.0298 µM)
- EC50 [2]: 0.04 µM
- EC50 [3]: 0.42 µM
- IC50 [10]: < 0.01 µg/mL
- EC50 [4]: 0.05 µM
- IC50 [11]: 28.4 µg/mL (≈ 52.9 µM)
- IC50 [12]: < 0.01 µg/mL
- IC50 [13]: 0.077 µg/mL (≈ 0.144 µM)
- IC50 [14]: 8.13 µg/mL (≈ 15.2 µM)
- IC50 [15]: < 0.01 µg/mL
- IC50 [16]: < 0.01 µg/mL
- IC50 [17]: 0.013 µg/mL (≈ 0.0242 µM)

Compound: CCC(C)C(=O)O[C@H]1C(=O)O[C@@H]2C[C@H]3C(C)=CC(=O)[C@@H](O)[C@]3(C)[C@H]3[C@]4(O)OC[C@]32[C@@H]1[C@@H](C)[C@H]4O (stereo not given in full) [AILANTHINONE]
- EC50 [1]: 0.13 µM
- EC50 [2]: 0.09 µM
- EC50 [3]: 0.37 µM
- EC50 [4]: 0.18 µM

Compound: CCC(C)C(=O)O[C@H]1C(=O)O[C@@H]2C[C@H]3C(C)=C[C@H](O)[C@@H](O)[C@]3(C)[C@H]3[C@@]4(O)OC[C@]32[C@@H]1[C@@H](C)[C@H]4O (stereo not given in full) [EXCELSIN]
- EC50 [1]: 16 µM
- EC50 [2]: 4.7 µM
- EC50 [4]: 4.3 µM
- inhibition of growth at 10 µg/mL [5]: < 50%

Compound: CC[C@](C)(O)C(=O)O[C@H]1C(=O)O[C@@H]2C[C@H]3C(C)=CC(=O)[C@@H](O)[C@]3(C)[C@H]3[C@@]4(O)OC[C@]32[C@@H]1[C@@H](C)[C@H]4O [GLAUCARUBINONE]
- EC50 [1]: 0.88 µM
- EC50 [2]: 0.47 µM
- EC50 [3]: 1.24 µM
- EC50 [4]: 0.44 µM

Compound: CC(=O)O[C@H]1C(=O)[C@@]2(C)[C@H]([C@H](OC(=O)c3ccccc3)[C@]3(O)C[C@H](OC(=O)[C@H](O)[C@@H](NC(=O)c4ccccc4)c4ccccc4)C(C)=C1C3(C)C)[C@]1(OC(C)=O)CO[C@@H]1C[C@@H]2O [PACLITAXEL]
- EC50 [1]: 0.008 µM
- EC50 [2]: 0.003 µM
- EC50 [3]: > 1 µM
- EC50 [4]: 0.007 µM
